Test results as given in ChEMBL document CHEMBL3600321, “Synthesis and antifungal evaluation of head-to-head and head-to-tail bisamidine compounds” (Bioorg Med Chem, 2015).
Values after ≈ are worked out from the molar mass of the structure shown. Active and inactive are the calls of the source. The rule behind the calls is not given here.

Legend:
Candida albicans [1] = experiment: Antifungal activity against Candida albicans WTBF-50 by microbroth dilution method; format: functional
Procedure, shortened: (§1)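 CLSI microbroth dilution in RPMI 1640 with L-glutamine. MIC values are geometric means of three independent assays.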

Pichia kudriavzevii = experiment: Antifungal activity against Candida krusei WTBF-51 by microbroth dilution method; format: functional
Nakaseomyces glabratus = experiment: Antifungal activity against Candida glabrata ATCC 90030 WTBF-86 by microbroth dilution method; format: functional; procedure, shortened: as §1
Candida parapsilosis = experiment: Antifungal activity against Candida parapsilosis ATCC 90018 WTBF-88 by microbroth dilution method; format: functional; conditions: Lodderomyces parapsilosis; procedure, shortened: as §1
Cryptococcus neoformans = experiment: Antifungal activity against Cryptococcus neoformans Cn18 (Serotype C) WTBF-106 by microbroth dilution method; format: functional
Procedure, shortened: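 Microbroth dilution per the CLSI protocol, run in Sabouraud Dextrose Broth in place of RPMI. MIC values are geometric means of three independent assays.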

Candida albicans [2] = experiment: Fungicidal activity against Candida albicans WTBF-50 assessed as inhibition of DNA and RNA biosynthesis after 90 mins by [3H]-adenine incorporation assay; format: functional, organism-based
Procedure, shortened: (§2)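 C. albicans was grown in RPMI at 37 °C to OD600 of about 1, then mixed with 2-fold serial dilutions of compound and one 3H precursor at 10 μCi/ml final. Incubation ran 90 min at 37 °C, about one doubling. TCA precipitate was filter-collected and scintillation-counted. Each concentration was tested in triplicate. Incorporation relative to untreated control was fitted with a four-parameter curve to give the IC50.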

Candida albicans [3] = experiment: Fungicidal activity against Candida albicans WTBF-50 assessed as inhibition of RNA biosynthesis after 90 mins by [3H]-uridine incorporation assay; format: functional, organism-based; procedure, shortened: as §2
Candida albicans [4] = experiment: Fungicidal activity against Candida albicans WTBF-50 assessed as inhibition of protein biosynthesis after 90 mins by [3H]-leucine incorporation assay; format: functional, organism-based; procedure, shortened: as §2
Candida albicans [5] = experiment: Fungicidal activity against Candida albicans WTBF-50 assessed as inhibition of cell wall biosynthesis after 90 mins by [3H]-glucosamine incorporation assay; format: functional, organism-based; procedure, shortened: as §2
Candida albicans [6] = experiment: Fungicidal activity against Candida albicans WTBF-50 assessed as inhibition of lipid biosynthesis after 90 mins by [3H]-acetate incorporation assay; format: functional, organism-based; procedure, shortened: as §2
HeLa = experiment: Cytotoxicity against human HeLa cells assessed as cell viability after 72 hrs by MTS assay; format: cell-based
Candida albicans [7] = experiment: Fungicidal activity against Candida albicans WTBF-50 assessed as decrease in number of viable cells measured within 4 to 24 hrs; format: functional, organism-based
Procedure, shortened: (§3)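 C. albicans was grown in RPMI at 37 °C to OD600 of about 1. […] Samples taken at intervals were serially diluted and plated on Sabouraud agar, and cfu/ml was counted.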

[8] = Metabolic stability in liver microsomes (unknown origin); format: ADME
Candida albicans [9] = experiment: Fungicidal activity against Candida albicans WTBF-50 assessed as log10 reduction in CFU/ml at 4 x MIC measured within 4 hrs; format: functional; procedure, shortened: as §3
Candida albicans [10] = experiment: Binding affinity to DNA in Candida albicans WTBF-50 at 4 x MIC after 30 mins by Syto9 dye-based fluorescence microscope with DAPI filter analysis
Procedure, shortened: (§4)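 An exponential C. albicans culture was treated for 30 min with bisamidine at 4× MIC or with 33 μM Syto9. Fluorescence microscopy used the DAPI channel for the bisamidine and the GFP channel for Syto9, at 400× magnification.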

Candida albicans [11] = experiment: Binding affinity to DNA in Candida albicans WTBF-50 at 4 x MIC after 30 mins by Syto9 dye-based fluorescence microscope with GFP filter analysis; procedure, shortened: as §4
Candida albicans [12] = experiment: Fungicidal activity against Candida albicans WTBF-50 assessed as decrease in number of viable cells at 4 x MIC measured within 4 to 24 hrs; format: functional, organism-based; procedure, shortened: as §3

SMILES: N=C(N)c1ccc(OCCCCCOc2ccc(C(=N)N)cc2)cc1 [PENTAMIDINE]
- MIC (Candida albicans [1]): 25 µg/mL (≈ 73.4 µM)
- MIC (Pichia kudriavzevii): 19.8 µg/mL (≈ 58.2 µM)
- MIC (Nakaseomyces glabratus): 3.13 µg/mL (≈ 9.19 µM)
- MIC (Candida parapsilosis): 12.5 µg/mL (≈ 36.7 µM)
- MIC (Cryptococcus neoformans): ≥ 100 µg/mL
- IC50 (Candida albicans [2]): 0.19 µg/mL (≈ 0.558 µM)
- IC50 (Candida albicans [3]): 12.2 µg/mL (≈ 35.8 µM)
- IC50 (Candida albicans [4]): > 25 µg/mL
- IC50 (Candida albicans [5]): > 25 µg/mL
- IC50 (Candida albicans [6]): > 25 µg/mL

SMILES: CC(=O)O.c1cc2cc(-c3ccc(-c4ccc5cc(C6=NCCCN6)oc5c4)cc3)[nH]c2cc1C1=NCCCN1
- MIC (Candida albicans [1]): 0.25 µg/mL
- MIC (Pichia kudriavzevii): 0.5 µg/mL
- MIC (Nakaseomyces glabratus): 0.06 µg/mL
- MIC (Candida parapsilosis): 0.13 µg/mL
- MIC (Cryptococcus neoformans): 0.13 µg/mL
- CC50 (HeLa): 1.5 µg/mL
- Activity (Candida albicans [7]): Dose-dependent effect
- Stability [8]: Stable
- Activity (Candida albicans [9]): >3 log10CFU/ml

SMILES: N=C(NCCN1CCOCC1)c1ccc2cc(-c3ccc(-c4cc5ccc(C(=N)NCCN6CCOCC6)cc5[nH]4)cc3)[nH]c2c1.O=C(O)C(F)(F)F
- MIC (Candida albicans [1]): 2.52 µg/mL
- MIC (Pichia kudriavzevii): 2 µg/mL
- MIC (Nakaseomyces glabratus): 2 µg/mL
- MIC (Candida parapsilosis): 2 µg/mL
- MIC (Cryptococcus neoformans): 2.48 µg/mL
- CC50 (HeLa): 24.9 µg/mL
- Stability [8]: Stable

SMILES: CC(=O)O.c1cc2cc(-c3ccc(-c4cc5ccc(C6=NCCCN6)cc5o4)cn3)[nH]c2cc1C1=NCCCN1
- MIC (Candida albicans [1]): 0.5 µg/mL
- MIC (Pichia kudriavzevii): 0.5 µg/mL
- MIC (Nakaseomyces glabratus): 0.06 µg/mL
- MIC (Candida parapsilosis): 0.13 µg/mL
- MIC (Cryptococcus neoformans): 0.25 µg/mL
- CC50 (HeLa): 15.6 µg/mL
- Stability [8]: Stable

SMILES: CC(=O)O.c1cc2cc(-c3ccc(-c4ccn5cc(C6=NCCCN6)nc5c4)cc3)[nH]c2cc1C1=NCCCN1
- MIC (Candida albicans [1]): 0.79 µg/mL
- MIC (Pichia kudriavzevii): 1 µg/mL
- MIC (Nakaseomyces glabratus): 0.13 µg/mL
- MIC (Candida parapsilosis): 0.31 µg/mL
- MIC (Cryptococcus neoformans): 0.5 µg/mL
- CC50 (HeLa): 13.4 µg/mL
- Stability [8]: Stable

SMILES: Cl.OCC1(CO)CN=C(c2ccc3cc(-c4ccc(-c5cc6ccc(C7=NCC(CO)(CO)CN7)cc6[nH]5)cc4)[nH]c3c2)NC1
- MIC (Candida albicans [1]): 1.26 µg/mL
- MIC (Pichia kudriavzevii): 8 µg/mL
- MIC (Nakaseomyces glabratus): 1 µg/mL
- MIC (Candida parapsilosis): 2 µg/mL
- MIC (Cryptococcus neoformans): 3.13 µg/mL
- CC50 (HeLa): 32.4 µg/mL
- Stability [8]: Stable

SMILES: COCCNC(=N)c1ccc2cc(-c3ccc(-c4cc5ccc(C(=N)NCCOC)cc5[nH]4)cc3)[nH]c2c1.O=C(O)C(F)(F)F
- MIC (Candida albicans [1]): 0.79 µg/mL
- MIC (Pichia kudriavzevii): 1 µg/mL
- MIC (Nakaseomyces glabratus): 0.5 µg/mL
- MIC (Candida parapsilosis): 0.79 µg/mL
- MIC (Cryptococcus neoformans): 1.1 µg/mL
- CC50 (HeLa): 3.5 µg/mL
- Stability [8]: Stable

SMILES: O=C(O)C(F)(F)F.c1cc2cc(-c3ccc(-c4cc5ccc(C6=NCCN6)cc5[nH]4)cc3)[nH]c2cc1C1=NCCN1
- MIC (Candida albicans [1]): 10.1 µg/mL
- MIC (Pichia kudriavzevii): 4 µg/mL
- MIC (Nakaseomyces glabratus): 0.25 µg/mL
- MIC (Candida parapsilosis): 0.63 µg/mL
- MIC (Cryptococcus neoformans): 2 µg/mL
- CC50 (HeLa): 32.5 µg/mL
- Stability [8]: Stable
- Activity (Candida albicans [10]): Active
- Activity (Candida albicans [11]): Active

SMILES: CC1(C)CN=C(c2ccc3cc(-c4ccc(-c5cc6ccc(C7=NCC(C)(C)CN7)cc6[nH]5)cc4)[nH]c3c2)NC1.O=C(O)C(F)(F)F
- MIC (Candida albicans [1]): 4 µg/mL
- MIC (Pichia kudriavzevii): 4 µg/mL
- MIC (Nakaseomyces glabratus): 2 µg/mL
- MIC (Candida parapsilosis): 8 µg/mL
- MIC (Cryptococcus neoformans): 3.13 µg/mL
- CC50 (HeLa): 8 µg/mL
- Stability [8]: Stable

SMILES: O=C(O)C(F)(F)F.c1cc2cc(CCc3cc4ccc(C5=NCCCN5)cc4[nH]3)[nH]c2cc1C1=NCCCN1
- MIC (Candida albicans [1]): 3.17 µg/mL
- MIC (Pichia kudriavzevii): 8 µg/mL
- MIC (Nakaseomyces glabratus): 1 µg/mL
- MIC (Candida parapsilosis): 2 µg/mL
- MIC (Cryptococcus neoformans): 1 µg/mL
- CC50 (HeLa): 24.6 µg/mL
- Stability [8]: Stable

SMILES: O=C(O)C(F)(F)F.c1cc2cc(-c3ccc(-c4cn5ccc(C6=NCCCN6)cc5n4)cc3)[nH]c2cc1C1=NCCCN1
- MIC (Candida albicans [1]): 4 µg/mL
- MIC (Pichia kudriavzevii): 6.35 µg/mL
- MIC (Nakaseomyces glabratus): 4 µg/mL
- MIC (Candida parapsilosis): 0.5 µg/mL
- MIC (Cryptococcus neoformans): 1 µg/mL
- CC50 (HeLa): 20.9 µg/mL
- Stability [8]: Stable

SMILES: Cl.N=C(N)c1ccc2cc(-c3ccc(-c4cc5ccc(C(=N)N)cc5[nH]4)cc3)[nH]c2c1
- MIC (Candida albicans [1]): 16 µg/mL
- MIC (Pichia kudriavzevii): 2 µg/mL
- MIC (Nakaseomyces glabratus): 4 µg/mL
- MIC (Candida parapsilosis): 2 µg/mL
- MIC (Cryptococcus neoformans): 3.13 µg/mL
- CC50 (HeLa): 7 µg/mL
- Stability [8]: Stable

SMILES: O=C(O)C(F)(F)F.c1cc2cc(-c3ccc(-c4nc5ccc(C6=NCCCN6)cc5[nH]4)cc3)[nH]c2cc1C1=NCCCN1
- MIC (Candida albicans [1]): 0.4 µg/mL
- MIC (Pichia kudriavzevii): 1 µg/mL
- MIC (Nakaseomyces glabratus): 0.13 µg/mL
- MIC (Candida parapsilosis): 0.16 µg/mL
- MIC (Cryptococcus neoformans): 0.5 µg/mL
- CC50 (HeLa): 14.1 µg/mL
- Stability [8]: Stable

SMILES: CC(=O)O.c1cc2cc(-c3cnc(-c4cc5ccc(C6=NCCCN6)cc5[nH]4)cn3)[nH]c2cc1C1=NCCCN1
- MIC (Candida albicans [1]): 0.5 µg/mL
- MIC (Pichia kudriavzevii): 0.5 µg/mL
- MIC (Nakaseomyces glabratus): 0.06 µg/mL
- MIC (Candida parapsilosis): 0.2 µg/mL
- MIC (Cryptococcus neoformans): 3.13 µg/mL
- CC50 (HeLa): 42.7 µg/mL
- Stability [8]: Stable

SMILES: C[C@@H]1[C@H](O)[C@@H](C)/C=C/C=C/C=C/C=C/C=C/C=C/C=C/[C@H](O[C@@H]2O[C@H](C)[C@@H](O)[C@H](N)[C@@H]2O)C[C@@H]2O[C@](O)(C[C@@H](O)C[C@@H](O)[C@H](O)CC[C@@H](O)C[C@@H](O)CC(=O)O[C@H]1C)C[C@H](O)[C@H]2C(=O)O [AMPHOTERICIN B]
- MIC (Nakaseomyces glabratus): 0.25 µg/mL (≈ 0.271 µM)
- MIC (Candida parapsilosis): 0.31 µg/mL (≈ 0.335 µM)
- MIC (Cryptococcus neoformans): 32 µg/mL (≈ 34.6 µM)
- Activity (Candida albicans [12]): Active
- IC50 (Candida albicans [2]): 0.038 µg/mL (≈ 0.0411 µM)
- IC50 (Candida albicans [3]): 0.014 µg/mL (≈ 0.0152 µM)
- IC50 (Candida albicans [4]): 0.052 µg/mL (≈ 0.0563 µM)
- IC50 (Candida albicans [5]): 0.043 µg/mL (≈ 0.0465 µM)
- IC50 (Candida albicans [6]): 0.036 µg/mL (≈ 0.039 µM)

SMILES: FC1CN=C(c2ccc3cc(-c4ccc(-c5cc6ccc(C7=NCC(F)CN7)cc6[nH]5)cc4)[nH]c3c2)NC1.O=C(O)C(F)(F)F (stereo unspecified)
- MIC (Candida albicans [1]): 0.5 µg/mL
- MIC (Pichia kudriavzevii): 0.25 µg/mL
- MIC (Nakaseomyces glabratus): 0.13 µg/mL
- MIC (Candida parapsilosis): 0.25 µg/mL
- MIC (Cryptococcus neoformans): 0.25 µg/mL
- CC50 (HeLa): 13.9 µg/mL
- Stability [8]: Stable
